This passage reports GI50, growth and IC50 results from ChEMBL document CHEMBL2380254, “Optimization of tocotrienols as antiproliferative and antimigratory leads” (Eur J Med Chem, 2013).

One assay deals with RPMI-8226. Description: Growth inhibition of human RPMI8226 cells after 48 hrs by sulforhodamine B assay. It counts as functional. The settings on record: RPMI-8226, 48 h. An outline of the steps: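 NCI-60 suspension lines in RPMI 1640 with 5% FBS and 2 mM L-glutamine, preincubated 24 h. A five-concentration 10-fold series (0.001–100 µM) was given for 48 h at 37 °C. Settled cells were fixed with 80% TCA (16% final), stained with SRB, and read at 515 nm. GI50 was taken where 100×(T−T0)/(C−T0)=50, with T0 plates fixed at drug addition.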
In general terms: Sulforhodamine B stains cellular protein and so reports cell mass.

Assay [1] relates to T47D. Put plainly: Growth inhibition of human T47D cells assessed as cell growth at 10 uM after 48 hrs by sulforhodamine B assay. It counts as functional. The settings on record: read-out: Activity. The procedure, abridged: (§1)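 Single-dose NCI-60 test at 10 µM. Cells were grown in RPMI 1640 with 5% FBS and 2 mM L-glutamine, preincubated 24 h, with T0 plates TCA-fixed. Exposure was 48 h at 37 °C, 5% CO2. Cells were fixed with cold TCA (final 10%, 4 °C, 60 min), stained with SRB and read at 515 nm. Percent growth was taken relative to T0 and untreated control; negative values denote cell kill.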

The test system of another assay is PC-3. Description: Growth inhibition of human PC3 cells after 48 hrs by sulforhodamine B assay. It counts as functional. The settings on record: PC-3, 48 h. The procedure, abridged:
(§2)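 NCI-60 panel cells grown in RPMI 1640 with 5% FBS and 2 mM L-glutamine, seeded at 5000–40,000 cells/well and preincubated 24 h. Five 10-fold dilutions (0.001–100 µM) from DMSO stocks were added for 48 h at 37 °C. Adherent cells were fixed with cold TCA (10% final) for 60 min at 4 °C, stained with 0.4% SRB, and read at 515 nm. GI50 was set where 100×(T−T0)/(C−T0)=50.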

Assay [2] has as its system NCI-H226. Description: Growth inhibition of human NCI-H226 cells after 48 hrs by sulforhodamine B assay. It counts as functional. As to conditions: NCI-H226, 48 h. An outline of the steps: as §2
The nature of assay [3]: Growth inhibition of human NCI-ADR-RES cells after 48 hrs by sulforhodamine B assay. It counts as functional. An outline of the steps:
as §2

The test system of the next assay is SK-MEL-2. Put plainly: Growth inhibition of human SK-MEL-2 cells after 48 hrs by sulforhodamine B assay. It counts as functional. As to conditions: SK-MEL-2, 48 h. The procedure, abridged:
as §2

Assay [4] deals with T47D. Put plainly: Growth inhibition of human T47D cells after 48 hrs by sulforhodamine B assay. It counts as functional. An outline of the steps:
(§3)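 NCI-60 five-dose screen. Cells were grown in RPMI 1640 with 5% FBS and 2 mM L-glutamine, plated at 5000–40,000 cells/well and incubated 24 h before dosing, with T0 plates TCA-fixed. DMSO stocks were diluted to doses of […] and exposed 48 h at 37 °C, 5% CO2. Cells were fixed with cold TCA (final 10%, 60 min, 4 °C), stained with 0.4% SRB in 1% acetic acid for 10 min, solubilized in 10 mM trizma base and read at 515 nm. GI50 is where 100×(T−T0)/(C−T0)=50.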

A further assay concerns IGROV-1. Description: Growth inhibition of human IGROV1 cells assessed as cell growth at 10 uM after 48 hrs by sulforhodamine B assay. It counts as functional. The settings on record: IGROV-1, 48 h, read-out: Activity. An outline of the steps:
(§4)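 NCI-60 single-dose screen at 10 µM: cells in RPMI 1640 with 5% FBS, preincubated 24 h, then exposed 48 h at 37 °C. TCA fixation (16% final for suspension cells), SRB staining, absorbance 515 nm. Percent growth relative to time-zero and untreated control plates; negative values indicate cell kill.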

The next assay relates to HCT-116. Put plainly: Growth inhibition of human HCT116 cells assessed as cell growth at 10 uM after 48 hrs by sulforhodamine B assay. It counts as functional. The settings on record: HCT-116, 48 h, read-out: Activity. The procedure, abridged: as §4
The subject of another assay is TK-10. Description: Growth inhibition of human TK10 cells assessed as cell growth at 10 uM after 48 hrs by sulforhodamine B assay. It counts as functional. As to conditions: TK-10, 48 h, read-out: Activity. The procedure, abridged: as §1
Another assay deals with DU-145. Description: Growth inhibition of human DU145 cells assessed as cell growth at 10 uM after 48 hrs by sulforhodamine B assay. It counts as functional. As to conditions: DU-145, 48 h, read-out: Activity. The procedure, abridged: as §4
The subject of the next assay is NCI-H460. Put plainly: Growth inhibition of human NCI-H460 cells after 48 hrs by sulforhodamine B assay. It counts as functional. The settings on record: NCI-H460, 48 h. The procedure, abridged:
as §2

A further assay has as its system SN12C. Description: Growth inhibition of human SN12C cells after 48 hrs by sulforhodamine B assay. It counts as functional. The procedure, abridged: as §3
The subject of assay [5] is NCI-H226. Description: Growth inhibition of human NCI-H226 cells assessed as cell growth at 10 uM after 48 hrs by sulforhodamine B assay. As to conditions: NCI-H226, 48 h, read-out: Activity. It counts as functional. The procedure, abridged:
(§5)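 Single-dose NCI-60 screen: adherent cells in RPMI 1640 with 5% FBS were exposed to 10 µM for 48 h at 37 °C after a 24 h preincubation. They were fixed in situ with cold TCA (10% final), stained with 0.4% SRB in 1% acetic acid, solubilized in 10 mM Tris base, and read at 515 nm. Percent growth was taken relative to time-zero and control plates.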

Assay [6] concerns SF-295. Description: Growth inhibition of human SF295 cells assessed as cell growth at 10 uM after 48 hrs by sulforhodamine B assay. It counts as functional. The settings on record: SF-295, 48 h, read-out: Activity. The procedure, abridged: as §5
The test system of a further assay is U-251. Description: Growth inhibition of human U251 cells assessed as cell growth at 10 uM after 48 hrs by sulforhodamine B assay. It counts as functional. As to conditions: U-251, 48 h, read-out: Activity. An outline of the steps:
as §1

A further assay concerns MCF7. Description: Growth inhibition of human MCF7 cells assessed as cell growth at 10 uM after 48 hrs by sulforhodamine B assay. It counts as functional. As to conditions: MCF7, 48 h, read-out: Activity. The procedure, abridged:
as §5

Assay [7] concerns KM12. Description: Growth inhibition of human KM12 cells after 48 hrs by sulforhodamine B assay. It counts as functional. The settings on record: KM12, 48 h. The procedure, abridged: (§6)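 NCI-60 screen: cells in RPMI 1640 with 5% FBS and 2 mM glutamine, 5000–40,000 cells/well, preincubated 24 h. Five concentrations (10-fold dilutions; 100 to 0.001 µM) applied for 48 h at 37 °C. TCA fixation, SRB stain, absorbance at 515 nm. Time-zero plates included; GI50 where 100×(T−T0)/(C−T0)=50.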

A further assay deals with HCT-15. Put plainly: Growth inhibition of human HCT15 cells after 48 hrs by sulforhodamine B assay. It counts as functional. As to conditions: HCT-15, 48 h. The procedure, abridged: as §6
Assay [8] deals with KM12. Description: Growth inhibition of human KM12 cells assessed as cell growth at 10 uM after 48 hrs by sulforhodamine B assay. It counts as functional. The settings on record: KM12, 48 h, read-out: Activity. The procedure, abridged:
as §4

Assay [9] is described as follows: Antiproliferative activity against mouse +SA cells by MTT assay. It counts as functional, cell-based. The settings on record: +SA cell. The procedure, abridged:
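Mouse +SA mammary epithelial cells in serum-free DMEM/F12 with BSA, transferrin, insulin and EGF. Compounds from DMSO stock conjugated to BSA (overnight, 37 °C); 0–40 µM, final DMSO <0.1%. MTT 0.42 mg/mL for 4 h at 37 °C, isopropanol solubilization, OD 570 nm. Cell number from a standard curve; IC50 by non-linear regression.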

The subject of assay [10] is SF-295. Put plainly: Growth inhibition of human SF295 cells after 48 hrs by sulforhodamine B assay. It counts as functional. As to conditions: SF-295, 48 h. The procedure, abridged: as §2

The GI50 is the concentration that inhibits growth by half. Read a low GI50 as more potent growth inhibition. As usually defined, the IC50 is the concentration that gives 50% inhibition. A lower IC50 goes with higher potency. With `CC(C)=CCC/C(C)=C/CC/C(C)=C/CC[C@]1(C)CCc2c3c(cc(C)c2O1)OCN(CCCCO)C3`, the GI50 turned out to be 20.4 µM in the assay on RPMI-8226; 16.2 µM with PC-3; 15.3 µM in the assay on NCI-H226 [2]; 16.8 µM in [3]; 18.9 µM in the assay with SK-MEL-2; 16.4 µM in the assay on T47D [4]. Further, the GI50 was 6.18 µM with NCI-H460; 16.3 µM in the assay with SN12C; 11.9 µM in the assay with KM12 [7]; 17.7 µM in the assay on HCT-15; 18.2 µM in the assay on SF-295 [10]. The growth at 10 µM in the assay with T47D [1] was -7.14%; with IGROV-1, -15.1%; in the assay with HCT-116, -96.7%; in the assay with TK-10, 88.4%; with DU-145 it was 2.95%; in the assay with NCI-H226 [5], 99.3%. For the same molecule, the growth at 10 µM with SF-295 [6] is 57.3%; in the assay with U-251, -90.5%; in the assay with MCF7, -81.2%; in the assay on KM12 [8], -89.5%. For the same molecule, the IC50 in assay [9] was determined as 1.8 µM.

Turning to `CC(C)=CCC/C(C)=C/CC/C(C)=C/CC[C@]1(C)CCc2c3c(cc(C)c2O1)OCN(CCCCCCCCO)C3`, the GI50 amounted to 1.22 µM with RPMI-8226; 1.51 µM with PC-3; 5.17 µM in the assay on NCI-H226 [2]; 3.37 µM in [3]; 5.59 µM in the assay with SK-MEL-2; 3.94 µM with T47D [4]. Moreover, the GI50 in the assay with NCI-H460 worked out at 0.71 µM; in the assay on SN12C, 1.54 µM; in the assay on KM12 [7], 0.784 µM; with HCT-15, 3 µM; with SF-295 [10] it was 1.02 µM. Further, the growth at 10 µM in the assay on T47D [1] is -67%; with IGROV-1, -79.9%; with HCT-116, -100%; with TK-10 it was 51.2%; in the assay with DU-145, -57.7%; in the assay on NCI-H226 [5] it was 50.2%. Also, the growth at 10 µM was -83.8% with SF-295 [6], -95.8% in the assay with U-251, -93.3% with MCF7 and -88.1% with KM12 [8]. The same molecule showed an IC50 in assay [9] of 0.79 µM.

Consider `CC(C)=CCC/C(C)=C/CC/C(C)=C/CC[C@]1(C)CCc2c3c(c(C)c(C)c2O1)OCN(CCCCCCCCO)C3`, for which the GI50 is 3.13 µM in the assay on RPMI-8226; 2.37 µM with PC-3; 2.79 µM in the assay with NCI-H226 [2]; 5.5 µM in assay [3]; 3.01 µM with SK-MEL-2; 3.03 µM in the assay on T47D [4]. Moreover, the GI50 was 3.25 µM in the assay with NCI-H460; 2.55 µM in the assay on SN12C; 2.93 µM in the assay with KM12 [7]; 3.32 µM with HCT-15; 3.16 µM in the assay on SF-295 [10]. The growth at 10 µM in the assay on T47D [1] is 56.1%; in the assay on IGROV-1, -53.1%; in the assay with HCT-116, -92.9%; in the assay on TK-10 it was 93.5%; with DU-145, 73.1%; in the assay on NCI-H226 [5] it was 91.6%. The growth at 10 µM with SF-295 [6] is 48.1%; with U-251 it was 34%; with MCF7 it was 4.37%; in the assay on KM12 [8], 15.7%. In assay [9], this molecule came in with an IC50 of 1.4 µM.
